In ChEMBL document CHEMBL1147862, “Studies on synthesis and pharmacological activities of 3,6-disubstituted-1,2,4-triazolo[3,4-b]-1,3,4-thiadiazoles and their dihydro analogues” (2007):

Columns and labels:
Assay type in all cases: functional
[1] = system: Mus musculus; assay: Analgesic activity in Swiss mouse assessed as increase in reaction time at 20 mg/kg, po after 60 mins by Eddy's hot plate technique
In short: (§1)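 Swiss mice of either sex, 25–35 g, placed one at a time on a hot plate held at 55 °C. End point is paw licking or jumping, whichever comes first, with a 15 s cut-off to avoid paw injury. Reaction time is recorded and reported as percent increase in reaction time.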

[2] = system: Aspergillus niger; assay: Antifungal activity against Aspergillus niger at 30 ug/ml by paper disc method; conditions: read-out: IZ
[3] = system: Bacillus subtilis; assay: Antibacterial activity against Bacillus subtilis at 20 ug/ml by agar plate diffusion technique; conditions: read-out: IZ
[4] = system: Staphylococcus aureus; assay: Antibacterial activity against Staphylococcus aureus at 30 ug/ml by agar plate diffusion technique; conditions: read-out: IZ
[5] = system: Rattus norvegicus; assay: Antiinflammatory activity in Wistar Albino rat assessed as inhibition of carrageenan-induced paw oedema at 20 mg/kg after 3 hrs relative to control
In short: (§2)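 Wistar albino rats, 150–200 g, six per group, dosed orally with a 20 mg/kg suspension; control gets 0.1 ml 1% gum acacia. After 30 min, 0.1 ml 1% carrageenan in saline is injected subplantar into the right hind paw. Paw volume is read by plethysmograph at 0–4 h. Inhibition = 100(1 − Vtest/Vcontrol) on mean volume increase.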

[6] = system: Rattus norvegicus; assay: Antiinflammatory activity in Wistar Albino rat assessed as inhibition of carrageenan-induced paw oedema at 20 mg/kg after 2 hrs relative to control; in short: as §2
[7] = system: Staphylococcus aureus; assay: Antibacterial activity against Staphylococcus aureus at 10 ug/ml by agar plate diffusion technique; conditions: read-out: IZ
[8] = system: Mus musculus; assay: Analgesic activity in Swiss mouse assessed as increase in reaction time at 20 mg/kg, po after 90 mins by Eddy's hot plate technique; in short: as §1
[9] = system: Aspergillus niger; assay: Antifungal activity against Aspergillus niger at 20 ug/ml by paper disc method; conditions: read-out: IZ
[10] = system: Escherichia coli; assay: Antibacterial activity against Escherichia coli at 10 ug/ml by agar plate diffusion technique; conditions: read-out: IZ
[11] = system: Candida albicans; assay: Antifungal activity against Candida albicans at 30 ug/ml by paper disc method; conditions: read-out: IZ
[12] = system: Pseudomonas aeruginosa; assay: Antibacterial activity against Pseudomonas aeruginosa at 20 ug/ml by agar plate diffusion technique; conditions: read-out: IZ
[13] = system: Staphylococcus aureus; assay: Antibacterial activity against Staphylococcus aureus at 20 ug/ml by agar plate diffusion technique; conditions: read-out: IZ
[14] = system: Bacillus subtilis; assay: Antibacterial activity against Bacillus subtilis at 30 ug/ml by agar plate diffusion technique; conditions: read-out: IZ
[15] = system: Bacillus subtilis; assay: Antibacterial activity against Bacillus subtilis at 10 ug/ml by agar plate diffusion technique; conditions: read-out: IZ
[16] = system: Candida albicans; assay: Antifungal activity against Candida albicans at 10 ug/ml by paper disc method; conditions: read-out: IZ
[17] = system: Pseudomonas aeruginosa; assay: Antibacterial activity against Pseudomonas aeruginosa at 10 ug/ml by agar plate diffusion technique; conditions: read-out: IZ
[18] = system: Mus musculus; assay: Analgesic activity in Swiss mouse assessed as increase in reaction time at 20 mg/kg, po after 30 mins by Eddy's hot plate technique; in short: as §1
[19] = system: Pseudomonas aeruginosa; assay: Antibacterial activity against Pseudomonas aeruginosa at 30 ug/ml by agar plate diffusion technique; conditions: read-out: IZ
[20] = system: Rattus norvegicus; assay: Antiinflammatory activity in Wistar Albino rat assessed as inhibition of carrageenan-induced paw oedema at 20 mg/kg after 1 hr relative to control; in short: as §2
[21] = system: Candida albicans; assay: Antifungal activity against Candida albicans at 20 ug/ml by paper disc method; conditions: read-out: IZ
[22] = system: Escherichia coli; assay: Antibacterial activity against Escherichia coli at 30 ug/ml by agar plate diffusion technique; conditions: read-out: IZ
[23] = system: Escherichia coli; assay: Antibacterial activity against Escherichia coli at 20 ug/ml by agar plate diffusion technique; conditions: read-out: IZ
[24] = system: Aspergillus niger; assay: Antifungal activity against Aspergillus niger at 10 ug/ml by paper disc method; conditions: read-out: IZ
[25] = system: Rattus norvegicus; assay: Antiinflammatory activity in Wistar Albino rat assessed as inhibition of carrageenan-induced paw oedema at 20 mg/kg after 4 hrs relative to control; in short: as §2

SMILES	Activity [1] [%]	zone of inhibition at 30 µg/mL [2] [mm]	zone of inhibition at 20 µg/mL [3] [mm]	zone of inhibition at 30 µg/mL [4] [mm]	inhibition in vivo at 20 mg/kg [5] [%]	inhibition in vivo at 20 mg/kg [6] [%]	zone of inhibition at 10 µg/mL [7] [mm]	Activity [8] [%]	zone of inhibition at 20 µg/mL [9] [mm]	zone of inhibition at 10 µg/mL [10] [mm]	zone of inhibition at 30 µg/mL [11] [mm]	zone of inhibition at 20 µg/mL [12] [mm]	zone of inhibition at 20 µg/mL [13] [mm]	zone of inhibition at 30 µg/mL [14] [mm]	zone of inhibition at 10 µg/mL [15] [mm]	zone of inhibition at 10 µg/mL [16] [mm]	zone of inhibition at 10 µg/mL [17] [mm]	Activity [18] [%]	zone of inhibition at 30 µg/mL [19] [mm]	inhibition in vivo at 20 mg/kg [20] [%]	further results
COc1ccc(Cc2nnc3n2NC(c2ccco2)S3)cc1OC (stereo not given)	17.26	12.3	6.65	11.8	21.1	17.5	3.7	25.11	6.96	4.29	14.7	7.11	7.31	12.2	3.8	5.48	3.73	5.36	12.7	12	zone of inhibition at 20 µg/mL [21]: 10.4 mm; zone of inhibition at 30 µg/mL [22]: 14.2 mm; zone of inhibition at 20 µg/mL [23]: 7.49 mm; zone of inhibition at 10 µg/mL [24]: 4.8 mm; inhibition in vivo at 20 mg/kg [25]: 24.6%
COc1ccc(Cl)c(-c2nnc3sc(-c4cc(O)nc(O)c4)nn23)c1	15.18	13.6	8.38	13.7	21	14.2	4.57	26.14	8.06	4.18	15	9.06	8.82	13.8	4.7	4.14	4.84	5.68	13.3	8.35	zone of inhibition at 20 µg/mL [21]: 7.15 mm; zone of inhibition at 30 µg/mL [22]: 13.2 mm; zone of inhibition at 20 µg/mL [23]: 8 mm; zone of inhibition at 10 µg/mL [24]: 4.82 mm; inhibition in vivo at 20 mg/kg [25]: 23.4%
COc1ccc(Cc2nnc3sc(-c4cc(O)nc(O)c4)nn23)cc1OC	14.1	11.9	8.12	13.9	17.1	12.9	4.61	23.45	7.84	4.26	13.9	8.9	8.93	13.9	4.58	3.82	4.63	5.71	13.1	10.5	zone of inhibition at 20 µg/mL [21]: 6.82 mm; zone of inhibition at 30 µg/mL [22]: 13.3 mm; zone of inhibition at 20 µg/mL [23]: 8.1 mm; zone of inhibition at 10 µg/mL [24]: 4.16 mm; inhibition in vivo at 20 mg/kg [25]: 20.8%
Cc1occc1-c1nnc2sc(-c3cc(O)nc(O)c3)nn12	11.45	14.8	10.4	14.5	16.5	11.4	6.07	19.35	8.48	5.38	17.3	9.81	10.8	14.8	6.02	5.34	5.95	4.35	14.2	6.25	zone of inhibition at 20 µg/mL [21]: 10 mm; zone of inhibition at 30 µg/mL [22]: 14.1 mm; zone of inhibition at 20 µg/mL [23]: 8.79 mm; zone of inhibition at 10 µg/mL [24]: 5.14 mm; inhibition in vivo at 20 mg/kg [25]: 21.7%
